According to ChEMBL document CHEMBL5032506, “Identification of Transthyretin Tetramer Kinetic Stabilizers That Are Capable of Inhibiting the Retinol-Dependent Retinol Binding Protein 4-Transthyretin Interaction: Potential Novel Therapeutics for Macular Degeneration, Transthyretin Amyloidosis, and Their Common Age-Related Comorbidities” (J Med Chem, 2021):
Calls of active or inactive are those of the source. The rule behind the calls is not given here.

How the values were obtained:
[1] = Solubility of the compound at pH 7.4 in PBS; type: physicochemical
Summary of the method: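 Kinetic solubility in PBS, pH 7.4. Values above 200 μM are capped at the top assay concentration, 200 μM.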

[2] = Plasma protein binding in rat; type: ADME, cell-free
[3] = Microsomal stability in human liver microsomes assessed as parent compound remaining measured after 30 min; type: ADME, Microsome; settings: 0.5 h
CYP2C19 = CYP2C19 (Homo sapiens, UniProt P33261); experiment: (§1) Inhibition of CYP2C19 (unknown origin) at 10 uM relative to control; type: ADME
Sequence of CYP2C19 (P33261 whole entry): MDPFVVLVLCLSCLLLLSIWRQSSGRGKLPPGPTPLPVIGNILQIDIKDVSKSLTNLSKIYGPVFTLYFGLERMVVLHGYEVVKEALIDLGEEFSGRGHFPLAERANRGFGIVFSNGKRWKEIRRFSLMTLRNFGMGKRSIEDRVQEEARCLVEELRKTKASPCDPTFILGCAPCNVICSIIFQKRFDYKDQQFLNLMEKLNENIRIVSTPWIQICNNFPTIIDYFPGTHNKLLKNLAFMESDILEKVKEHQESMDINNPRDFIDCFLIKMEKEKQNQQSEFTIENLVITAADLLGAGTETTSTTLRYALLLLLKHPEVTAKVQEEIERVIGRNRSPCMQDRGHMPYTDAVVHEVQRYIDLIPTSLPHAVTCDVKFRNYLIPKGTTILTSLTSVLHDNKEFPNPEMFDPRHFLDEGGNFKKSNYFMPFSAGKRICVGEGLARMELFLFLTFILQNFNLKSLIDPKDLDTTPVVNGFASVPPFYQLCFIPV

CYP2D6 = CYP2D6 (Homo sapiens, UniProt P10635); experiment: Inhibition of CYP2D6 (unknown origin) at 10 uM relative to control; type: ADME
Sequence of CYP2D6 (P10635 whole entry): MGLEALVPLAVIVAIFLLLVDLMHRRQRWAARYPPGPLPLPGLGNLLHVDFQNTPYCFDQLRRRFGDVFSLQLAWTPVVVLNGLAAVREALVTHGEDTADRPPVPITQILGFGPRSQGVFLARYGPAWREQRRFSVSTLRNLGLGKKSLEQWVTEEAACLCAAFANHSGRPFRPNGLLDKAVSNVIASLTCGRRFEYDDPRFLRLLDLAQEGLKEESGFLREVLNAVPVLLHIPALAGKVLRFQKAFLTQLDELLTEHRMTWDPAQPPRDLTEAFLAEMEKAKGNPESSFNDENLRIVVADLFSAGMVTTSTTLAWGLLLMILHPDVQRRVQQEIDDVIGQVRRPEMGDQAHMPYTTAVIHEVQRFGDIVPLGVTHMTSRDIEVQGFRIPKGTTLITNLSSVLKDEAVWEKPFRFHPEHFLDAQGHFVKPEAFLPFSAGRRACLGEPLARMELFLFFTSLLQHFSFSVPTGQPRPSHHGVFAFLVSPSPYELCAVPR

[4] = Microsomal stability in human liver microsomes assessed as intrinsic clearance; type: ADME, Microsome
Cytochrome P450 3A4 = Cytochrome P450 3A4 (Homo sapiens, UniProt P08684); experiment: (§2) Inhibition of CYP3A4 (unknown origin) at 10 uM relative to control; type: ADME; settings: 10 µM
Sequence of Cytochrome P450 3A4 (P08684 whole entry): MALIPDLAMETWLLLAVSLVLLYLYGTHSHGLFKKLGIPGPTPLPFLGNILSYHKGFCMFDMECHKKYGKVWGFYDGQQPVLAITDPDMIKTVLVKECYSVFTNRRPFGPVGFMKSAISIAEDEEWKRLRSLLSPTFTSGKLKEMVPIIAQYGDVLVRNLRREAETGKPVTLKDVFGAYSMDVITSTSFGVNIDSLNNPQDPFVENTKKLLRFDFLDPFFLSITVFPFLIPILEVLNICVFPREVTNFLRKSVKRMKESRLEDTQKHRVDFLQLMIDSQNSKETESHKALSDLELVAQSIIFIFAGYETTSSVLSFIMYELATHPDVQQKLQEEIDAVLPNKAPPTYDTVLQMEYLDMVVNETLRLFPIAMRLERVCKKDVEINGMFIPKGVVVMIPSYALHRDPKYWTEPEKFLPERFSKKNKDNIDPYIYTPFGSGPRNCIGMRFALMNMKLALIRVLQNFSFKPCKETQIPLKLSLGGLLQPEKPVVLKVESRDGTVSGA

[5] = molecular target: Retinol-binding protein 4 (Homo sapiens, UniProt P02753); experiment: Displacement of [3H]-all trans retinol from human urine biotinylated RBP4 incubated for 16 hrs measured by Scintillation Proximity Assay
CYP2C9 = CYP2C9 (Homo sapiens, UniProt P11712); experiment: Inhibition of CYP2C9 (unknown origin) at 10 uM relative to control; type: ADME
Sequence of CYP2C9 (P11712 whole entry): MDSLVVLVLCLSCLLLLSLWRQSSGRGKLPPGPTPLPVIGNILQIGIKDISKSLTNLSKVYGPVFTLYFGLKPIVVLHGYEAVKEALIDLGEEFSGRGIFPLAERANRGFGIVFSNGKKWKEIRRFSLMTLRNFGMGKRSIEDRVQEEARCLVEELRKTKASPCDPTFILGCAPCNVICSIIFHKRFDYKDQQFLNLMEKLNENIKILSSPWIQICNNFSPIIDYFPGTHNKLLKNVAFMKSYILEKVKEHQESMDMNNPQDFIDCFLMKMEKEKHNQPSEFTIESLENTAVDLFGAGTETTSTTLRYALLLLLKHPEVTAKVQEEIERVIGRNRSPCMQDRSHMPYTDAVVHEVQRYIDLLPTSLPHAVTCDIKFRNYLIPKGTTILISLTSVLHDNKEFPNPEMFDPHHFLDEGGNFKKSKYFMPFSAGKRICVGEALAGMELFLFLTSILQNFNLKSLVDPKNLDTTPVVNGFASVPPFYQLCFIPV

Transthyretin [6] = molecular target: T1, Transthyretin (Homo sapiens, UniProt P02766); experiment: Stabilization of human plasma TTR assessed as increase in dimer band intensity at 50 uM measured after 72 hrs by Western blotting analysis; type: cell-free
Transthyretin [7] = molecular target: T1, Transthyretin; experiment: Stabilization of human plasma TTR assessed as inhibition of formation of high molecular weight forms of TTR with acetate buffer at pH 4 by measured at 50 uM after 72 hrs by acid-induced aggregation assay; type: cell-free
CYP3A4 = CYP3A4 (Homo sapiens, UniProt P08684); experiment: as §2; type: ADME
Sequence of CYP3A4 (P08684 whole entry): as the sequence (P08684 whole entry) above

Transthyretin [8] = molecular target: T1, Transthyretin; experiment: Binding affinity to human plasma TTR tetramer assessed as displacement of diclofenac-coupled FITC by fluorescence polarization assay; type: cell-free
Mus musculus [9] = experiment: Effect of TTR level in po dosed mouse serum; type: functional, organism-based
Mus musculus [10] = experiment: Reduction in serum RBP4 level in mouse measured at 25 mg/kg, po after 1 hr
Transthyretin [11] = molecular target: T1, Transthyretin; experiment: Stabilization of human plasma TTR assessed as supression of low pH mediated TTR aggregate formation at 50 uM using pH 4 buffer; type: cell-free
Mus musculus [12] = experiment: Reduction in serum RBP4 level in mouse measured at 25 mg/kg, po after 2 hrs
Transthyretin [13] = molecular target: T1, Transthyretin; experiment: Stabilization of human plasma TTR assessed as supression of low pH mediated TTR aggregate formation at 50 uM using pH 4.0 buffer
Cytochrome P450 2C19 = Cytochrome P450 2C19 (Homo sapiens, UniProt P33261); experiment: as §1; type: ADME; settings: 10 µM
Sequence of Cytochrome P450 2C19 (P33261 whole entry): as the sequence (P33261 whole entry) above

Mus musculus [14] = experiment: Reduction in serum RBP4 level in mouse measured at 25 mg/kg, po after 6 hrs; type: functional
Summary of the method: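 Balb/c mice given a single oral dose, 25 mg/kg, in 0.9% NaCl/2% Tween 80, with a vehicle group. […] Three to eight mice per group; mean ± SD.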

[15] = Disruption of retional-induced bacterially expressed MBP-tagged RBP4-TTR (unknown origin) protein-protein interaction measured by d2 dye based HTFR assay; design: species or system Homo sapiens
[16] = Microsomal stability in mouse liver microsomes assessed as parent compound remaining measured after 30 min; type: ADME, Microsome; settings: 0.5 h
[17] = molecular target: T2, Peroxisome proliferator-activated receptor gamma (Homo sapiens, UniProt P37231); experiment: Activity at PPARgamma (unknown origin)
T2 sequence (P37231 whole entry): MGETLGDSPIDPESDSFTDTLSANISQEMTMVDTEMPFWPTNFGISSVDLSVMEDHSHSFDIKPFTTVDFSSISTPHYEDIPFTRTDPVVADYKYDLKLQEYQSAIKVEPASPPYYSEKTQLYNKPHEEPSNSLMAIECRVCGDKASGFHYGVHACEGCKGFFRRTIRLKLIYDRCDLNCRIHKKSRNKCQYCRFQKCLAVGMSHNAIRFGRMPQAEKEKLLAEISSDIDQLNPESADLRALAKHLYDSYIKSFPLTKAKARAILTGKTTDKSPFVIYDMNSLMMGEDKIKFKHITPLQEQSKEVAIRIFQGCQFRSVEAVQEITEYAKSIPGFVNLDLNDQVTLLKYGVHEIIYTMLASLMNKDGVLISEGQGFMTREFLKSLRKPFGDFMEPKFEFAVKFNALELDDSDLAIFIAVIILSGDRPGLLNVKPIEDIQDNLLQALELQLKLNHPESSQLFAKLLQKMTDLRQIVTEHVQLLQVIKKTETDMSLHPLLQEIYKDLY

[18] = Volume of distribution at steady state in male CD-1 mouse at 2 mg/kg, iv; type: ADME, organism-based; settings: in vivo, read-out: Vdss
Summary of the method: (§3)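 Adult male CD-1 mice, drug naïve, three per group; single 2 mg/kg IV bolus in 3% dimethylacetamide/45% PEG300/12% ethanol/40% sterile water. Compound measured in blood over time. CL is total body clearance, t1/2 is the terminal elimination phase half-life, Vss is volume of distribution at steady state. Reported as mean (SD).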

[19] = AUC in male CD-1 mouse at 2 mg/kg, iv; type: ADME, organism-based; design: dose 2 mg/kg; settings: in vivo
Summary of the method: (§4)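 Groups of three drug-naive adult male CD-1 mice; IV dose 2 mg/kg in 3% dimethylacetamide/45% PEG300/12% ethanol/40% sterile water; PO dose 5 mg/kg in 2% Tween 80 in 0.9% saline. Compound measured in blood; AUC_last to last quantifiable time point, AUC_INF extrapolated to infinity; Cmax is maximum observed blood concentration. Mean (SD).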

[20] = AUClast in male CD-1 mouse at 2 mg/kg, iv; type: ADME, organism-based; design: route intravenous, time 0 - last, dose 2 mg/kg; settings: in vivo; summary of the method: as §4
[21] = AUC (infinity) in male CD-1 mouse at 5 mg/kg, po; type: ADME, organism-based; design: time infinity, route oral, dose 5 mg/kg; settings: in vivo; summary of the method: as §4
[22] = Half life in male CD-1 mouse at 2 mg/kg, iv; type: ADME, organism-based; settings: in vivo; summary of the method: as §3
[23] = Clearance in male CD-1 mouse at 2 mg/kg, iv; type: ADME, organism-based; settings: in vivo; summary of the method: as §3
[24] = molecular target: Voltage-gated inwardly rectifying potassium channel KCNH2 (Homo sapiens, UniProt Q12809); experiment: Inhibition of human ERG
Sequence of Voltage-gated inwardly rectifying potassium channel KCNH2 (Q12809 whole entry): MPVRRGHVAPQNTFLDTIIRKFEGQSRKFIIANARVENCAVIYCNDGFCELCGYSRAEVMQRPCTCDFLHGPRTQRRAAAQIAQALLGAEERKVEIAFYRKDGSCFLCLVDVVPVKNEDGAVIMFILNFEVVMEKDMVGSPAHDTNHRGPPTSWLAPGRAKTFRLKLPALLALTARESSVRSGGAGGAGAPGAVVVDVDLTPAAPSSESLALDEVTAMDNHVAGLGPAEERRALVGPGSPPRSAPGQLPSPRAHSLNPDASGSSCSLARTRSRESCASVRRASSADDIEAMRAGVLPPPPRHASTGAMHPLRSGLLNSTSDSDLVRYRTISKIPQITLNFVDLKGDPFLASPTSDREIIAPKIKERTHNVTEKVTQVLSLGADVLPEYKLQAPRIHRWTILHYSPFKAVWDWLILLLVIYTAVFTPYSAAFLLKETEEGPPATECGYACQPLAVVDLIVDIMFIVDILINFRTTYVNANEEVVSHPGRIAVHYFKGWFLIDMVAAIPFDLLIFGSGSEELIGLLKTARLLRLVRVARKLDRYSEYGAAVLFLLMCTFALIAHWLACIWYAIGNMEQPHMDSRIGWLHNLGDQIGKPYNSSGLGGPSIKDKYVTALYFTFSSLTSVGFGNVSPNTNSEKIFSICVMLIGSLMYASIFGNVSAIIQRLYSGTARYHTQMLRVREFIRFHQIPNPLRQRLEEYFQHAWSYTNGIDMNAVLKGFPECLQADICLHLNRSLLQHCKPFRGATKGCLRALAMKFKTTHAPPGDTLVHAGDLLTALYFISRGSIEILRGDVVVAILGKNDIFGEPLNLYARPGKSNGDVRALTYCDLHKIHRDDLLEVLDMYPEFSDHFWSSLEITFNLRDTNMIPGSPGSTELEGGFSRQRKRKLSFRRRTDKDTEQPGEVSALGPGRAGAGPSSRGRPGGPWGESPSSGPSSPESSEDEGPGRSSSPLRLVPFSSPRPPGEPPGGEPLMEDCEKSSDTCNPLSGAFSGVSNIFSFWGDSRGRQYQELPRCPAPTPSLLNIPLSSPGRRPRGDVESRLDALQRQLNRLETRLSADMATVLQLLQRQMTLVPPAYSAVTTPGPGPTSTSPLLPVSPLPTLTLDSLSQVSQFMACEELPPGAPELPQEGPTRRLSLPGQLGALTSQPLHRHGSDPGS

[25] = AUClast in male CD-1 mouse at 5 mg/kg, po; type: ADME, organism-based; design: time 0 - last, route oral, dose 5 mg/kg; settings: in vivo; summary of the method: as §4
[26] = Half life in male CD-1 mouse at 5mg/kg, po; type: ADME, organism-based; settings: in vivo
Summary of the method: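 Adult male CD-1 mice, drug naïve, three per group; single 5 mg/kg oral dose in 2% Tween 80 in 0.9% saline. Blood compound levels followed over time; apparent terminal-phase half-life reported as mean (SD).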

Mus musculus [27] = experiment: Reduction in serum RBP4 level in mouse measured at 25 mg/kg, po administered as single dose measured after 2 hrs; type: functional
[28] = Cmax in male CD-1 mouse at 5 mg/kg, po; type: ADME, organism-based; design: route oral, dose 5 mg/kg; settings: in vivo; summary of the method: as §4
in vivo = settings: male, CD-1, mouse, iv, 2 mg/kg
[29] = Plasma protein binding in human; type: ADME, cell-free
[30] = Microsomal stability in rat liver microsomes assessed as parent compound remaining measured after 30 min; type: ADME, Microsome; settings: 0.5 h

## Cc1n[nH]c(C)c1N1CCN(c2cc(-c3nn[nH]n3)ccc2F)CC1
[1]
  solubility kinetic: ≥ 200 µM
[2]
  PPB: 94%
[3]
  Stability: 71.4%
CYP2C19
  inhibition at 10 µM: -4.8%
CYP2D6
  inhibition at 10 µM: 0.8%
[4]
  CLH: 18.4 µL/min/mg
Cytochrome P450 3A4
  inhibition (INH): 18.9%
[5]
  IC50: > 3 µM
CYP2C9
  inhibition at 10 µM: 26.3%

## O=C(O)c1ccc2nc(-c3cc(Cl)cc(Cl)c3)oc2c1
Transthyretin [6]
  Activity: Active
Transthyretin [7]
  Activity: Active
[5]
  IC50: > 30 µM

## Cc1n[nH]c(C)c1N1CCN(c2cc(F)cc(C(=O)O)c2)CC1
[5]
  IC50: > 3 µM

## Cc1n[nH]c(C)c1N1CCN(c2cccc(C(=O)O)c2F)CC1
[5]
  IC50: > 3 µM

## Cc1ccc(C(=O)O)cc1N1CCN(c2c(C)n[nH]c2C)CC1
[1]
  solubility kinetic: ≥ 200 µM
CYP2C19
  inhibition at 10 µM: 0.06%
CYP2D6
  inhibition at 10 µM: 7.34%
CYP3A4
  inhibition at 10 µM: -5.2%
[5]
  IC50: > 3 µM
CYP2C9
  inhibition at 10 µM: 56.2%

## Cc1n[nH]c(C)c1N1CC2(CN(c3cc(C(=O)O)ccc3F)C2)C1
Transthyretin [8]
  IC50: > 30 µM
[5]
  IC50: > 3 µM

## Cc1n[nH]c(C)c1N1CCN(c2cc(C(N)=O)ccc2F)CC1
[5]
  IC50: > 3 µM

## Cc1n[nH]c(C)c1N1CCN(c2cc(C(=O)O)ccc2F)CC1 [listing 1 of 3 here]
Mus musculus [9]
  Activity: inactive
Mus musculus [10]
  inhibition: Active
Transthyretin [6]
  Activity: Active
Transthyretin [11]
  Activity: Active
Mus musculus [12]
  inhibition: Active
Transthyretin [13]
  Activity: Active
Transthyretin [7]
  Activity: Active

## Cc1n[nH]c(C)c1N1CCN(c2cc(C(=O)O)ccc2Cl)CC1
[1]
  solubility kinetic: ≥ 200 µM
[2]
  PPB: 89%
Cytochrome P450 2C19
  inhibition (INH): 1.85%
CYP2D6
  inhibition at 10 µM: 10%
Cytochrome P450 3A4
  inhibition (INH): 19.5%
[5]
  IC50: > 3 µM
CYP2C9
  inhibition at 10 µM: 25.2%

## Cc1n[nH]c(C)c1N1CCN(c2cc(C(=O)O)ccc2F)CC1 [listing 2 of 3 here]
Mus musculus [14]
  inhibition in vivo at 25 mg/kg: 81%

## Cc1n[nH]c(C)c1N1CCN(c2cccc(C(=O)O)c2)CC1
[5]
  IC50: > 30 µM

## Cc1n[nH]c(C)c1N1CCN(c2cc(C(=O)O)ccc2I)CC1
Transthyretin [8]
  IC50: 0.19 µM
[15]
  IC50: 2.65 µM

## O=C(O)c1ccc(F)c(N2CCN(c3nn[nH]n3)CC2)c1
Transthyretin [8]
  IC50: > 30 µM
[5]
  IC50: > 3 µM

## Cc1n[nH]c(C)c1N1C[C@H]2CN(c3cc(C(=O)O)ccc3F)C[C@H]2C1
Transthyretin [8]
  IC50: 2.82 µM
[5]
  IC50: > 3 µM

## Cc1n[nH]c(C)c1N1CCN(c2ccc(F)c(C(=O)O)c2)CC1
[5]
  IC50: > 3 µM

## Cc1n[nH]c(C)c1N1CCN(c2cc(C(=O)O)ccc2F)CC1 [listing 3 of 3 here]
[16]
  Stability: 102%
[17]
  EC50: > 30 µM
[18]
  Vd: 2.18 L/kg
[19]
  AUC: 6240 ng·h/mL
[20]
  AUC(0-t): 6210 ng·h/mL
[21]
  AUC(0-inf): 16100 ng·h/mL
[22]
  half-life: 5.08 h
[23]
  clearance: 5.9 mL/min/kg
[24]
  IC50: > 30 µM
CYP2D6
  inhibition at 10 µM: 8.1%
CYP3A4
  inhibition at 10 µM: -2.2%
[25]
  AUC(0-t): 16000 ng·h/mL
[26]
  half-life: 5.38 h
[5]
  IC50: > 3 µM
Mus musculus [27]
  inhibition in vivo at 25 mg/kg: 66%
[28]
  Cmax: 1560 ng/mL
In vivo
  C0: 1620 ng/mL
[29]
  PPB: 83%
CYP2C9
  inhibition at 10 µM: 10.4%

## Cc1n[nH]c(C)c1N1CCN(c2cc(C(=O)O)ccc2C(F)(F)F)CC1
[1]
  solubility kinetic: ≥ 200 µM
Cytochrome P450 2C19
  inhibition (INH): 2.3%
CYP2D6
  inhibition at 10 µM: 5.9%
Cytochrome P450 3A4
  inhibition (INH): 14.8%
[5]
  IC50: > 3 µM
[29]
  PPB: 86%
CYP2C9
  inhibition at 10 µM: 17.1%

## Cc1n[nH]c(C)c1N1CCC2(CCN(c3cc(C(=O)O)ccc3F)C2)C1 (racemic)
Transthyretin [8]
  IC50: 1.08 µM
[5]
  IC50: > 3 µM

## Cc1cc(F)c(N2CCN(c3c(C)n[nH]c3C)CC2)cc1C(=O)O
[1]
  solubility kinetic: ≥ 200 µM
[2]
  PPB: 93%
[30]
  Stability: 105%
CYP2C19
  inhibition at 10 µM: -3%
CYP2D6
  inhibition at 10 µM: 9.2%
Cytochrome P450 3A4
  inhibition (INH): 31.7%
[5]
  IC50: > 3 µM
[29]
  PPB: 87%
CYP2C9
  inhibition at 10 µM: 1.1%

## Cc1noc(C)c1N1CCN(c2cc(C(=O)O)ccc2F)CC1
[5]
  IC50: > 3 µM

## Cc1n[nH]c(C)c1CCCOc1cc(C(=O)O)ccc1F [ACORAMIDIS]
[5]
  IC50: > 30 µM

## O=C(O)c1ccc(F)c(N2CCN(c3ccccc3C(F)(F)F)CC2)c1
Transthyretin [8]
  IC50: 1.7 µM
[5]
  IC50: > 3 µM
